Measurements taken from ChEMBL document CHEMBL1667760, “Synthesis and biological evaluation of 3,5-diaryl isoxazoline/isoxazole linked 2,3-dihydroquinazolinone hybrids as anticancer agents” (2011).
Activity calls are given as the source filed them. The rule behind the calls is not given here.

What was measured:
MOLT-4 = assay: Cytotoxicity against human MOLT4 cells after 48 hrs by sulforhodamine B assay; format: functional; settings: MOLT-4, 48 h
Summary of the method: (§1)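 Run by the NCI 60-cell-line screen. A one-dose pre-test was done first, followed by the main test over a 5-log dose range (10^-4 to 10^-8 M). Results are reported as log molar GI50 (50% net growth inhibition), TGI (total growth inhibition) and LC50 (50% net cell death), with mean-graph midpoints across all lines.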

HOP-62 = assay: Cytotoxicity against human HOP62 cells after 48 hrs by sulforhodamine B assay; format: functional; settings: HOP-62, 48 h; summary of the method: as §1
NCI-H226 = assay: Cytotoxicity against human NCI-H226 cells after 48 hrs by sulforhodamine B assay; format: functional; settings: NCI-H226, 48 h; summary of the method: as §1
NCI-H322M = assay: Cytotoxicity against human NCI-H322M cells after 48 hrs by sulforhodamine B assay; format: functional; summary of the method: as §1
PC-3 = assay: Cytotoxicity against human PC3 cells after 48 hrs by sulforhodamine B assay; format: functional; settings: PC-3, 48 h
Summary of the method: (§2)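 Cells were grown in RPMI 1640 with 10% FBS and 2 mM L-glutamine, plated at densities set by doubling time, and pre-incubated 24 h at 37 °C, 5% CO2. Drugs were tested at 0.1, 1, 10 and 100 µM in triplicate wells for 48 h continuous exposure. Cells were fixed with 10% TCA (final) and stained with 0.4% SRB. A540 was read against a 690 nm reference, and percent growth was calculated relative to control. Experiments were repeated three times.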

SF-268 = assay: Cytotoxicity against human SF268 cells after 48 hrs by sulforhodamine B assay; format: functional; settings: SF-268, 48 h; summary of the method: as §1
SNB-19 = assay: Cytotoxicity against human SNB19 cells after 48 hrs by sulforhodamine B assay; format: functional; settings: SNB-19, 48 h
Summary of the method: (§3)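 NCI 60-cell-line panel screen of human tumor lines: a one-dose pre-test, then the main test over a 5-log range (10^-4–10^-8 M). GI50, TGI and LC50 are reported as log molar concentrations for 50% net growth inhibition, total growth inhibition and 50% net cell death. Mean graph midpoints are also calculated.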

Malme-3M = assay: Cytotoxicity against human MALME-3M cells after 48 hrs by sulforhodamine B assay; format: functional
Summary of the method: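 Run by the NCI 60 human tumour cell line screen. A one-dose pre-test across sixty lines came first. The main test then used a 5-log dose range (10^-4–10^-8 M). Values derived per cell line were GI50 (log molar concentration for 50% net growth inhibition), TGI (total growth inhibition) and LC50 (50% net cell death).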

SK-MEL-5 = assay: Cytotoxicity against human SK-MEL-5 cells after 48 hrs by sulforhodamine B assay; format: functional; settings: SK-MEL-5, 48 h; summary of the method: as §1
UACC-62 = assay: Cytotoxicity against human UACC62 cells after 48 hrs by sulforhodamine B assay; format: functional; settings: UACC-62, 48 h; summary of the method: as §3
SK-OV-3 = assay: Cytotoxicity against human SKOV3 cells after 48 hrs by sulforhodamine B assay; format: functional; settings: SK-OV-3, 48 h; summary of the method: as §1
786-0 = assay: Cytotoxicity against human 786-0 cells after 48 hrs by sulforhodamine B assay; format: functional; settings: 786-0, 48 h; summary of the method: as §1
A498 = assay: Cytotoxicity against human A498 cells after 48 hrs by sulforhodamine B assay; format: functional; settings: A498, 48 h; summary of the method: as §1
CAKI-1 = assay: Cytotoxicity against human Caki1 cells after 48 hrs by sulforhodamine B assay; format: functional; settings: CAKI-1, 48 h; summary of the method: as §1
SN12C = assay: Cytotoxicity against human SN12C cells after 48 hrs by sulforhodamine B assay; format: functional; summary of the method: as §3
MCF7 [1] = assay: Cytotoxicity against human MCF7 cells after 48 hrs by sulforhodamine B assay; format: functional; settings: MCF7, 48 h; summary of the method: as §2
BT-549 = assay: Cytotoxicity against human BT549 cells after 48 hrs by sulforhodamine B assay; format: functional; settings: BT-549, 48 h; summary of the method: as §1
MDA-MB-435 = assay: Cytotoxicity against human MDA-MB-435 cells after 48 hrs by sulforhodamine B assay; format: functional; settings: MDA-MB-435, 48 h; summary of the method: as §1
MCF7 [2] = assay: Cell cycle arrest in human MCF7 cells assessed as accumulation at G0 phase at 5 uM after 24 hrs using propidium iodide staining by flow cytometry relative to control; format: functional
Summary of the method: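 MCF-7 cells were seeded at 5×10^5 per 60 mm dish and grown 24 h. They were then exposed to 5 uM compound for a further 24 h, with untreated control cells alongside. Cells were trypsinised, fixed in ice-cold 70% ethanol (4 °C, 30 min), treated with 1 mg/ml RNase A (37 °C, 30 min) and stained with propidium iodide/citrate/Triton solution. DNA content was read by flow cytometry on 20,000 events.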

Tubulin (Homo sapiens) = Tubulin (Homo sapiens) (UniProt P68371+Q9H4B7+P0DPH7+P68366+Q13509+Q71U36+P04350+Q3ZCM7+P07437+P68363+Q9BQE3+Q6PEY2+Q13885+Q9BVA1+Q9BUF5); assay: Inhibition of tubulin polymerization in human MCF7 cells assessed as disrupted microtubule organization at 5 uM after 48 hrs by microscopic analysis; format: cell-based
Summary of the method: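 MCF-7 cells on coverslips incubated 48 h with or without compound. Fixed in 3% paraformaldehyde/0.02% glutaraldehyde, permeabilized in -20 °C methanol, blocked with 1% BSA. Stained with mouse monoclonal anti-tubulin and FITC secondary; confocal imaging to judge microtubule network integrity.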

MCF7 [3] = assay: Induction of apoptosis in human MCF7 cells assessed as increase of cleaved PARP level at 5 uM after 24 hrs by Western blotting; format: functional, cell-based
Summary of the method: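 MCF-7 cells, kept in DMEM with 10% fetal calf serum at 37 °C under 5% CO2, treated 24 h. Lysis in ice-cold RIPA with protease inhibitors; Bradford quantitation; 30 µg protein per lane on 12% SDS-PAGE, then PVDF. Primary antibodies (1:500) at 4 °C overnight; HRP secondary (1:2000); chemiluminescence detection; β-actin loading control.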

MCF7 [4] = assay: Cytotoxicity against human MCF7 cells at 5 uM after 24 hrs by MTT assay
[5] = read-out: pLC50 (the source's name) (converted)

COc1cc(C2NC(=O)c3ccccc3N2)ccc1OCCCCCOc1c(OC)cc(C2=NOC(c3cc(OC)c(OC)c(OC)c3)C2)cc1OC (stereo unspecified)
GI50 (MOLT-4): 0.479 µM
CC50 (MOLT-4; [5]): > 100 µM
TGI (MOLT-4; read-out: pTGI): > 100 µM
GI50 (HOP-62): 19.1 µM
CC50 (HOP-62; [5]): > 100 µM
TGI (HOP-62; read-out: pTGI (converted)): 81.3 µM
GI50 (NCI-H226): 3.39 µM
CC50 (NCI-H226; [5]): > 100 µM
TGI (NCI-H226; read-out: pTGI): > 100 µM
GI50 (NCI-H322M): > 100 µM
CC50 (NCI-H322M; [5]): > 100 µM
TGI (NCI-H322M; read-out: pTGI): > 100 µM
LC50 (PC-3): > 100 µM
GI50 (PC-3; read-out: pGI50 (converted)): 28.8 µM
TGI (PC-3; read-out: pTGI): > 100 µM
GI50 (SF-268): 21.4 µM
CC50 (SF-268; [5]): > 100 µM
TGI (SF-268; read-out: pTGI): > 100 µM
GI50 (SNB-19): 16.6 µM
CC50 (SNB-19; [5]): > 100 µM
TGI (SNB-19; read-out: pTGI): > 100 µM
CC50 (Malme-3M; [5]): > 100 µM
TGI (Malme-3M; read-out: pTGI): > 100 µM
GI50 (SK-MEL-5): 0.112 µM
CC50 (SK-MEL-5; [5]): 0.933 µM
TGI (SK-MEL-5; read-out: pTGI (converted)): 0.324 µM
GI50 (UACC-62): 0.257 µM
CC50 (UACC-62; [5]): > 100 µM
TGI (UACC-62; read-out: pTGI): > 100 µM
GI50 (SK-OV-3): 25.1 µM
CC50 (SK-OV-3; [5]): > 100 µM
TGI (SK-OV-3; read-out: pTGI): > 100 µM
GI50 (786-0): 23.4 µM
CC50 (786-0; [5]): > 100 µM
TGI (786-0; read-out: pTGI (converted)): 61.7 µM
GI50 (A498): 19.5 µM
CC50 (A498; [5]): > 100 µM
TGI (A498; read-out: pTGI): > 100 µM
GI50 (CAKI-1): > 100 µM
CC50 (CAKI-1; [5]): > 100 µM
TGI (CAKI-1; read-out: pTGI): > 100 µM
GI50 (SN12C): 25.1 µM
CC50 (SN12C; [5]): > 100 µM
TGI (SN12C; read-out: pTGI): > 100 µM
GI50 (MCF7 [1]): 0.282 µM
CC50 (MCF7 [1]; [5]): > 100 µM
TGI (MCF7 [1]; read-out: pTGI): > 100 µM
CC50 (BT-549; [5]): > 100 µM
TGI (BT-549; read-out: pTGI): > 100 µM
GI50 (MDA-MB-435): 0.417 µM
CC50 (MDA-MB-435; [5]): > 100 µM
TGI (MDA-MB-435; read-out: pTGI): > 100 µM
Activity (MCF7 [2]): 1.57%
inhibition (Tubulin (Homo sapiens)): Active
Activity (MCF7 [3]): Active
Activity (MCF7 [4]): Active
